The text below walks through data of ChEMBL document CHEMBL2046385, “Palau'amine and related oroidin alkaloids dibromophakellin and dibromophakellstatin inhibit the human 20S proteasome” (J Nat Prod, 2012).

The source made the active and inactive calls. The rule behind the calls is not given here. Peptide text beside a SMILES is read from it. * marks the point of attachment. Cbz = O=C(OCc1ccccc1)*

Experiment [1] in a line: Inhibition of tryptic-like of purified human 20S proteasome using Boc-LRR-AMC as substrate after 30 mins by fluorescence assay. A digest of the protocol:
(§1)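 Purified human 20S core at 1 nM in 50 mM Tris-HCl pH 7.5 with 0.03% SDS, 37 °C. Fluorogenic substrate was used at its Km. Released AMC was read at ex 380/em 460 nm every minute for 30 min. The maximal (linear) rate was used to derive IC50. Each value is the mean of three or more independent experiments.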

The nature of experiment [2]: Inhibition of chymotryptic-like of purified human 20S immunoproteasome.
A short description of experiment [3]: Inhibition of caspase-like of purified human 20S proteasome using Z-LLE-AMC as substrate after 30 mins by fluorescence assay. An outline of the steps: as §1
A short description of experiment [4]: Inhibition of chymotryptic-like of purified human 20S proteasome using Suc-LLVY-AMC as substrate after 30 mins by fluorescence assay. An outline of the steps: as §1
The species entered for experiment [5] is Homo sapiens. In words: Reversible inhibition of chymotryptic-like of purified human 20S proteasome assessed as Suc-LLVY-AMC substrate at 1 uM measured after drug washout. An outline of the steps: (§2)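 Washout assay. Human 20S proteasome (1 nM) was exposed to vehicle or inhibitor (1 or 10 μM), then assayed for CT-L activity with Suc-LLVY-AMC as in the main assay. The mixture was washed through a 10K centrifugal filter with 500 volumes of reaction buffer. Retentate CT-L activity was compared with the prewash activity.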

Experiment [6] relates to HeLa. In words: Inhibition of 26S proteasome-mediated IkappaBalpha proteasomal degradation in human HeLa cells at 1 uM after 30 mins using DAPI staining by confocal microscopy analysis. In kind it is cell-based. A digest of the protocol:
(§3)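 HeLa cells on coverslips in MEM with 10% FBS were pretreated 30 min with 1 μM compound or 0.1% DMSO vehicle, then given 20 ng/mL TNFα for 30 min or left unstimulated. Fixed in paraformaldehyde, permeabilized with Triton, blocked in BSA/Tween. Mouse anti-IκBα (L35A5) 1:250 overnight at 4 °C, then Alexa-labelled secondary; DAPI counterstain. Confocal imaging with quantified IκBα fluorescence intensity; p-value versus vehicle/TNFα.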

The subject of experiment [7] is HeLa. In words: Inhibition of 26S proteasome-mediated IkappaBalpha proteasomal degradation in TNFalpha-stimulated human HeLa cells at 1 uM treated 30 mins before TNFalpha challenge measured after 30 mins using DAPI staining by confocal microscopy analysis. The class given is cell-based. An outline of the steps:
as §3

The species entered for experiment [8] is Homo sapiens. In words: Reversible inhibition of purified human 20S proteasome at pH >7.5. A digest of the protocol: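 Compound preincubated in assay buffer (50 mM Tris-HCl, 0.03% SDS) at pH 7.5 or 8.0 for varying times before enzyme addition. Residual inhibition of 1 nM purified human 20S proteasome then read by fluorogenic AMC release at 37 °C over 30 min.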

The test system of experiment [9] is HeLa. Description: Inhibition of 20S proteasome in TNFalpha-stimulated human HeLa cells assessed as accumulation of ubiquitinylated cellular proteins at 1 uM after 2 hrs using DAPI staining by DIC image analysis. The class given is cell-based. A digest of the protocol:
(§4)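 HeLa cells grown on glass coverslips in MEM with 10% FBS and penicillin/streptomycin. Treated 2 h with 1.0 μM compound or 0.1% DMSO vehicle, TNFα 20 ng/mL stimulation for 2 h. Fixed in 4% paraformaldehyde, permeabilized with 0.5% Triton, blocked in 5% BSA/0.05% Tween-20. […] anti-ubiquitin (P4D1) 1:250 overnight at 4 °C, then Alexa546 secondary; DAPI nuclear stain. DIC and confocal imaging, with quantification of ubiquitin fluorescence intensity.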

For experiment [10], the system named is HeLa. Description: Inhibition of 20S proteasome in TNFalpha-stimulated human HeLa cells assessed as accumulation of ubiquitinylated cellular proteins at 1 uM after 2 hrs using DAPI staining by fluorescence confocal microscopic analysis. In kind it is cell-based. A digest of the protocol:
as §4

The species entered for experiment [11] is Homo sapiens. Description: Irreversible inhibition of chymotryptic-like of purified human 20S proteasome assessed as Suc-LLVY-AMC substrate at 0.5 to 1 uM. A digest of the protocol: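 Suc-LLVY-AMC 50 μM (Km). AMC fluorescence λex 380/λem 440. Vmax taken from linear portions and plotted against [E]. An irreversible inhibitor intersects the horizontal axis rather than passing through the origin.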

Experiment [12] is filed under the species Homo sapiens. Description: Irreversible inhibition of chymotryptic-like of purified human 20S proteasome assessed as Suc-LLVY-AMC substrate at 10 to 50 uM measured after drug washout.
The species entered for experiment [13] is Homo sapiens. Description: Irreversible inhibition of chymotryptic-like of purified human 20S proteasome assessed as Suc-LLVY-AMC substrate at 1 uM measured after drug washout. A digest of the protocol:
as §2

As a reminder, the IC50 is the concentration at which inhibition is half-maximal. Low values mean greater potency in that assay, high ones weaker potency in that assay.

As to `O=C1N[C@H]2n3c(cc(Br)c3Br)C(=O)N3CCC[C@]23N1` (racemic) [DIBROMOPHAKELLSTATIN], the IC50 in [1] was > 100 µM; in [2], 6.2 µM; in experiment [3], 16.1 µM; in experiment [4] it was 11.9 µM.

As to `CC(C)C[C@@H](C=O)NC(=O)[C@H](CC(C)C)NC(=O)[C@H](CC(C)C)NC(=O)OCc1ccccc1` (Cbz-Leu-Leu-Leu-aldehyde), the inhibition entry in [5] is “Active”.

For `NC[C@@H]1[C@H]2CN3C(=O)c4cccn4[C@@H]4NC(N)=N[C@@]43[C@@H]2[C@]2(N=C(N)N[C@H]2O)[C@H]1Cl` [listing 1 of 2 here], the inhibition entry in experiment [6], in experiment [7], in [8], in experiment [9], in [10] and in experiment [11] was “Active” in each case. Besides, the inhibition entry in experiment [12] is “Active”.

Turning to `O=c1c2cc(Br)c(Br)n2cc2n1CCC2`, the IC50 in experiment [1], in experiment [2], in experiment [3] and in experiment [4] was > 100 µM throughout.

As to `NC[C@@H]1[C@H]2CN3C(=O)c4cccn4[C@@H]4NC(N)=N[C@@]43[C@@H]2[C@]2(N=C(N)N[C@H]2O)[C@H]1Cl` [listing 2 of 2 here], the IC50 in experiment [2] stood at 2.3 µM; in experiment [3], 1.6 µM; in [4], 2.5 µM.

Consider `CC[C@H](C)[C@H](NC(=O)[C@H]([C@@H](C)CC)N(C)C(C)=O)C(=O)N[C@H](C(=O)N[C@@H](CC(C)C)C(=O)[C@@]1(C)CO1)[C@@H](C)O`, for which the inhibition result in experiment [13] was “Active”.

As to `NC[C@@H]1[C@H]2CN3C(=O)c4cccn4[C@@H]4NC(N)=N[C@@]43[C@@H]2[C@]2(N=C(N)N[C@H]2O)[C@H]1Cl` (racemic), the IC50 is > 100 µM in [1], 4 µM in [2], 3 µM in [3] and 5.5 µM in experiment [4].

Turning to `NC1=N[C@]23CCCN2C(=O)c2cc(Br)c(Br)n2[C@@H]3N1` (racemic) [DIBROMOPHAKELLIN], the IC50 is > 100 µM in experiment [1], 18.7 µM in experiment [2], 27.1 µM in experiment [3] and 25.3 µM in experiment [4].
